Residues, ends and D or L forms follow the SMILES beside them.

For 3 molecules, Ratio and IC50 results are on record in ChEMBL document CHEMBL1148487, “Chemical and functional identification and characterization of novel sulfated alpha-conotoxins from the cone snail Conus anemone” (J Med Chem, 2004).

Assay [1] in a line: Inhibition ratio of rat alpha 3 beta 2 nicotinic acetylcholine receptor (nAChR) to that of at alpha 7 nicotinic acetylcholine receptor (nAChR).
For assay [2], the target named is Neuronal acetylcholine receptor; alpha3/beta2 (Rattus norvegicus, UniProt P04757+P12390). Kind of assay: Inhibition of rat Nicotinic acetylcholine receptor alpha3-beta2 expressed in Xenopus Oocytes. Type of assay: cell-based. Put shortly: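 Rat nAChR subunit cRNAs (50 nL, 5–50 ng/µL) injected into Xenopus oocytes, kept at 19 °C in ND96 pH 7.4 with gentamycin; two-electrode voltage clamp at −70 mV, 2–10 days post-injection. Peptide added to static bath, 3–10 min before agonist; sub-1 nM also perfused 10–15 min. IC50 from fitted concentration–response curves with Hill slope.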
Sequence of Neuronal acetylcholine receptor; alpha3/beta2 (P04757 whole entry, the tested form may be a part): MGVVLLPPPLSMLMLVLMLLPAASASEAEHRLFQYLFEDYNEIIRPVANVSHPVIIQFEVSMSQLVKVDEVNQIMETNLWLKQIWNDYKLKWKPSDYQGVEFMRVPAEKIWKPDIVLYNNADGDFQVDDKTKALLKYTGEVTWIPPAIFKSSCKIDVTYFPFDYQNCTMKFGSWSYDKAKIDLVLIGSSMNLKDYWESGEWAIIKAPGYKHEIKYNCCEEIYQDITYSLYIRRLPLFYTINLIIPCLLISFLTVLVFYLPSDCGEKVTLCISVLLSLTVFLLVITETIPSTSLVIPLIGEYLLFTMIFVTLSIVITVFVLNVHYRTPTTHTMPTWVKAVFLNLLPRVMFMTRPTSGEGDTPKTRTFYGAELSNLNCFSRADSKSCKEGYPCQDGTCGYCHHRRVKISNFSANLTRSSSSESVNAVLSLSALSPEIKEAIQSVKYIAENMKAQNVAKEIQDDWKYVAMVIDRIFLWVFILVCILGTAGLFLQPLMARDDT
Sequence of Neuronal acetylcholine receptor; alpha3/beta2 (P12390 whole entry, the tested form may be a part): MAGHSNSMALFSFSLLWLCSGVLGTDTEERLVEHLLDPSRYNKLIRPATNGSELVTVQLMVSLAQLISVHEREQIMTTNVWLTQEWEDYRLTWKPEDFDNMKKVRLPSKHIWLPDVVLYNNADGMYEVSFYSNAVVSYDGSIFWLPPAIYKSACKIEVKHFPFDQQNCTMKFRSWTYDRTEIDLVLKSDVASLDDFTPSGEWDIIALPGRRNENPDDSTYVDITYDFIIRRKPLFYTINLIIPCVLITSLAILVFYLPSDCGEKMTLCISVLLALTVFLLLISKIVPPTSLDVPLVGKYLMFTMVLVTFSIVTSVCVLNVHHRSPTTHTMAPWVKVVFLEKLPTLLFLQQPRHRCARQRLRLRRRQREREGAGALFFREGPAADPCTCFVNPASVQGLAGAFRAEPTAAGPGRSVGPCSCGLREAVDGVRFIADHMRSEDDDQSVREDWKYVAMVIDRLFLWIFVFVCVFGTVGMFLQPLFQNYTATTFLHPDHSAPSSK

What is called IC50 is the concentration needed to halve the response being measured. A high value points to a need for much substance. Regarding `CC(C)C[C@@H](NC(=O)[C@@H](CO)NC(=O)[C@@H](CS)NC(=O)[C@@H](CS)NC(=O)CN)C(=O)N1CCC[C@H]1C(=O)N1CCC[C@H]1C(=O)N[C@@H](CS)C(=O)N[C@@H](C)C(=O)N[C@@H](C)C(=O)N[C@@H](CC(N)=O)C(=O)N[C@@H](CC(N)=O)C(=O)N1CCC[C@@H]1C(=O)N[C@@H](CC(=O)O)C(=O)N[C@@H](Cc1ccc(S)cc1)C(=O)N[C@@H](CS)C(N)=O`, the Ratio in assay [1] came out at 0.04. Also, the midpoint of inhibition in assay [2], the IC50, lay at 9.6 nM.
In the same order, the values of `CC[C@H](C)[C@H](N)C(=O)N[C@@H](CCCN=C(N)N)C(=O)N[C@@H](CC(=O)O)C(=O)N[C@@H](CC(C(=O)O)C(=O)O)C(=O)N[C@@H](CS)C(=O)N[C@@H](CS)C(=O)N[C@@H](CO)C(=O)N[C@@H](CC(N)=O)C(=O)N1CCC[C@H]1C(=O)N[C@@H](C)C(=O)N[C@@H](CS)C(=O)N[C@@H](CCCN=C(N)N)C(=O)N[C@H](C(=O)N[C@@H](CC(N)=O)C(=O)N[C@@H](CC(N)=O)C(=O)N1C[C@H](O)C[C@H]1C(=O)N[C@@H](Cc1c[nH]cn1)C(=O)N[C@H](C(=O)N[C@@H](CS)C(N)=O)C(C)C)C(C)C` (HELM PEPTIDE1{I.R.D.[O=C(O)C(C[C@H](N[*:1])C(=O)[*:2])C(=O)O].C.C.S.N.P.A.C.R.V.N.N.[Hyp].H.V.C.[am]}$$$$V2.0) are 0.2 and 10 nM.
In the same order, the values of `CC(C)C[C@@H](NC(=O)[C@@H](CO)NC(=O)[C@@H](CS)NC(=O)[C@@H](CS)NC(=O)CN)C(=O)N1CCC[C@H]1C(=O)N1CCC[C@H]1C(=O)N[C@@H](CS)C(=O)N[C@@H](C)C(=O)N[C@@H](C)C(=O)N[C@@H](CC(N)=O)C(=O)N[C@@H](CC(N)=O)C(=O)N1CCC[C@@H]1C(=O)N[C@@H](CC(=O)O)C(=O)N[C@@H](Cc1ccc(O)cc1)C(=O)N[C@@H](CS)C(N)=O` are 7.9 and 99 nM.
